# PAD4 inh = PAD4 (human) enzyme inhibition. Q9UM07. recombinant PAD4, RCA probe fluorescence polarization. inhibition, % at 6.36 µM. 330,000 compounds, 0.41% hits. AID 485272;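 active = percent inhibition above a cutoff equal to the mean of all tested compounds plus 3 SD, cut at about 15% in these data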;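 note: 0% = PAD4 with RCA probe and DMSO and 100% = probe without PAD4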
# PRMT1 FP inh = inhibitors of human PRMT1. Q99873. recombinant PRMT1, activity-based probe fluorescence polarization. AID 652257. 370,000 compounds, 1.3% hits. inhibition, % at 2.79 µM;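 active = inhibition above about 21% made by adding two undisclosed values, limit read from the data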
# GSTO1 counter = blocks human GSTO1 in RBBP9 counter-screen. recombinant GSTO1, activity-based probe fluorescence polarization. inhibition, % at 5.96 µM. 300,000 compounds, 1.1% hits. AID 1974;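 active = inhibition above the campaign mean inhibition plus 3 SD, cut at about 35% in these data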;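 note: 0% = GSTO1-1 with DMSO and 100% = wells lacking GSTO1-1 enzyme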
# TDP2 inh = blocks human TDP2 phosphodiesterase activity | O95551 | recombinant TDP2, T5PNP hydrolysis, p-nitrophenol absorbance 415 nm | inhibition, % at 12.8 µM | 370,000 compounds, 0.34% hits | AID 720702;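 active = inhibition above the mean of all tested compounds plus 3 SD, set per campaign, cut at about 25% in these data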;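 note: 0% = DMSO with enzyme and 100% = buffer with substrate but no TDP2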
#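 System: recombinant human TDP2 / Amount: 120 nM TDP2 per well / Also added: 5 mM T5PNP chromogenic substrate / Doses: 12.8 µM single point, 1% DMSO / Incubation: 2 h at 37 °C / Detection: p-Nitrophenol epi absorbance / Evaluation: % inhibition relative to enzyme-containing and enzyme-free wells / Repeats: singlicate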
# Apaf1 inhib = blocks human Apaf-1 apoptosome activity | inhibition, % at 20 µM | AID 489030 | reconstituted apoptosome caspase-3 activity, DEVD-Rh110 fluorescence | 330,000 compounds, 0.71% hits | O14727; active = inhibition of at least 40% at 20 µM;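 note: plate controls were DMSO wells for no effect and DEVD-CHO caspase inhibitor wells for full effect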
# Target sequence (O14727 whole entry, looked up): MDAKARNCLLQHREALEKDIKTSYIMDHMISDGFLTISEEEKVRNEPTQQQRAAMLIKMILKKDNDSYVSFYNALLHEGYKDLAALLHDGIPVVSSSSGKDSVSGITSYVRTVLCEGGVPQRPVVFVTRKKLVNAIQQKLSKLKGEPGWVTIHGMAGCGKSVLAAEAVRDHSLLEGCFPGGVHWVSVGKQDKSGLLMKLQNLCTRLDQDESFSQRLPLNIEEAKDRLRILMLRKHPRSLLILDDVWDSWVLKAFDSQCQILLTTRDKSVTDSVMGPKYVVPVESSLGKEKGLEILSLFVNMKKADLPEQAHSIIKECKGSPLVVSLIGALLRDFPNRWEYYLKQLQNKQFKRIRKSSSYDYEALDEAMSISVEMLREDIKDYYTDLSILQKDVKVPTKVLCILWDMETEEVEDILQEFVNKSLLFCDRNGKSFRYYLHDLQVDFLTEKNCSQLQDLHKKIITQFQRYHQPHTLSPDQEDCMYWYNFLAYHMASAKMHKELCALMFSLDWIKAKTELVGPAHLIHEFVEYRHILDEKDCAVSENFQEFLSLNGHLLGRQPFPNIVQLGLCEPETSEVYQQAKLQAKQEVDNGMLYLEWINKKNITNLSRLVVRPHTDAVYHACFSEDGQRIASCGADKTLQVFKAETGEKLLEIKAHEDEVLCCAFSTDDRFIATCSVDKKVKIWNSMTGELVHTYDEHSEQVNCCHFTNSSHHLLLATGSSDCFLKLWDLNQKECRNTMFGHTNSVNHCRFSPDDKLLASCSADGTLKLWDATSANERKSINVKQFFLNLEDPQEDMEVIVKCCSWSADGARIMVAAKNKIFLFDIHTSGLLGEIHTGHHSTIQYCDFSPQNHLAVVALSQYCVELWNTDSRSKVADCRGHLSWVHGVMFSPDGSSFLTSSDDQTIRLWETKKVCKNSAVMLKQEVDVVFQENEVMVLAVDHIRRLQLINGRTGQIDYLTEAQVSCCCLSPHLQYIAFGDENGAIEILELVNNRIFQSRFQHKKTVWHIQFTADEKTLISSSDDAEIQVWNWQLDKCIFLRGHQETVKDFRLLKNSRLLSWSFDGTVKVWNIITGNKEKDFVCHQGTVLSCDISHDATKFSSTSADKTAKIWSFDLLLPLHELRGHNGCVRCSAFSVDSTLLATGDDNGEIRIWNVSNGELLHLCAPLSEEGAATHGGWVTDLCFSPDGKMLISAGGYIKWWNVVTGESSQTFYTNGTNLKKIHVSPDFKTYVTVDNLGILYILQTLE
#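 Material: cell-free apoptosome with Apaf-1, procaspase-3 and caspase-9; Buffer or medium: Hepes pH 7.5 with detergent and BSA; Reagent: cytochrome c trigger plus (Z-DEVD)2-Rh110 caspase-3 substrate; Times: compound with Apaf-1, dATP, procaspase-3 30 min, then 50 min reaction, room temperature; Technique: Rh110 fluorescence intensity.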
# GSTO1 inh conf = GSTO1 (human) inhibition, confirmation; shares compounds with GSTO1 counter; recombinant GSTO1, probe fluorescence polarization; inhibition, % at 5.96 µM; 2,400 compounds, 54% hits; AID 2176;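 active = inhibition above the primary screen's cutoff, its mean inhibition plus 3 SD, cut at about 35% in these data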;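 note: loss of polarization as inhibitors block binding of rhodamine sulfonate ester activity probe; 0% = GSTO1 with DMSO and 100% = wells lacking GSTO1 enzyme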
# GSTO1 recomb ABPP = inhibitors of recombinant human GSTO1; shares compounds with GSTO1 counter; gel ABPP SE-Rh probe fluorescence; inhibition, % at 1 µM; 130 compounds, 30% hits; AID 463110;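 active = inhibition of the enzyme GSTO1 above about 75%, limit read from the data; inactive = inhibition below that limit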
# * marks the source's active call; other numbers are inactive results; . = no result shown. Shown are actives, neighbours in structure and some others; about 2.6% of the full set was active somewhere.
SMILES,PAD4 inh,PRMT1 FP inh,GSTO1 counter,TDP2 inh,Apaf1 inhib,GSTO1 inh conf,others
Cc1[nH]nc2c1C(c1ccccc1)N(Cc1ccccc1)C2=O (stereo unspecified),.,-3.7,.,7.5,.,.,
Nc1c(C(=O)N/N=C/c2cccnc2)oc2nc(-c3ccccc3)cc(-c3ccco3)c12,-3.1,3.3,3.3,-4.4,8.6,.,
COc1ccc(-c2nnc(SCC(=O)Nc3ccc4cn[nH]c4c3)n2Cc2ccco2)cc1,.,3.0,.,-1.3,.,.,
O=C(NCCCN1CCOCC1)c1ccc(CSc2ccc(Cl)cc2)cc1,-3.9,1.2,-5.4,-2.1,2.0,.,
CC(C)OC(=O)c1c(NC(=O)C2CC=CCC2C(=O)O)sc2c1CCCCC2 (stereo unspecified),-1.1,0.0,31.7,-10.2,5.4,.,
Oc1cccc(Nc2ccccc2)c1,-4.8,-0.5,.,2.8,-2.1,.,
COc1cc(/C=C2\CC/C(=C\c3cc(OC)c(O)c(OC)c3)C2=O)cc(OC)c1O,-4.0,27.4*,37.5*,4.8,23.3,5.2,
COC(=O)CCC(=O)OC1(C)C(=O)C2=CN(CCN3CCOCC3)C(c3ccc(OC)cc3)=CC2=C(Br)C1=O (stereo unspecified),0.2,.,55.7*,.,85.9*,64.8*,
CCOC(=O)C1CCN(C(=O)C(C)(C)NC(=O)Nc2ccc(N(C)C)cc2)CC1,.,6.1,.,-0.7,.,.,
CCOc1ccc(-c2csc(/C(C#N)=C\c3ccc(O)c([N+](=O)[O-])c3)n2)cc1,-1.0,-5.0,43.1*,5.1,14.6,53.9*,
CC1(Br)C(Sc2ccccc2[N+](=O)[O-])=Nc2ccccc21 (stereo unspecified),.,4.2,.,3.5,.,.,
O=C(c1cccc(C(F)(F)F)c1)N1CC[C@H]2[C@H](CCCN2Cc2ccccc2)C1,.,0.7,.,2.2,.,.,
COC(=O)[C@@]12C[C@@H](CC(=O)NCC34CC5CC(CC(C5)C3)C4)C(=O)N(Cc3ccco3)C1=CCC(C)(C)C2,.,4.1,.,-4.0,.,.,
C/C(=N\NS(=O)(=O)c1ccc(Cl)c([N+](=O)[O-])c1)c1ccc(C)o1,1.9,16.6,49.3*,-2.6,-0.8,26.6,
Cc1ccc(S(=O)(=O)N(C(=O)c2ccncc2)c2ccc(OC(=O)c3ccncc3)c3ccccc23)cc1,-7.1,85.7*,43.0*,11.0,1.5,3.0,
Cc1nn(-c2ccccc2)c2c1C1(C(=O)N(C(C)C)c3ccccc31)C(C#N)=C(N)O2 (stereo unspecified),-1.8,2.5,40.1*,-3.8,23.2,10.9,
C[C@H]1[C@@H](c2ccccc2)OC(O)([C@H](Cc2ccccc2)NC(=O)OC(C)(C)C)CN1C (stereo partly specified),.,0.2,.,3.2,.,.,
C=CCNC(=S)Nc1ccc2nsnc2c1,-9.0,-1.7,16.4,8.7,22.7,.,
O=C1NN(c2ccccc2)C(=O)/C1=C/c1cccs1,-1.2,4.2,63.0*,3.5,-3.9,11.5,
O=[N+]([O-])c1ccccc1N(CC1CO1)S(=O)(=O)c1ccccc1 (stereo unspecified),-1.3,-0.4,81.4*,7.2,-1.0,94.0*,GSTO1 recomb ABPP=12.0
COc1ccc(C(C)C)cc1-c1cncc(NC(C)=O)n1,.,-0.6,.,10.2,.,.,
O=C1C=C(NCCN2CCOCC2)C(=O)c2cnccc21,41.1*,.,83.6*,.,.,82.2*,
CCc1ccc(/C=C2\SC(=S)N(CCCC(=O)NCCCN3CCOCC3)C2=O)cc1,.,9.3,.,4.1,.,.,
O=c1oc2ccccc2c2oc3cc(O)c(O)cc3c12,4.4,4.6,48.9*,-13.3,-8.3,13.7,
Cc1cc(O)ccc1Nc1cc(-c2cccc(N(C)C)c2)ncn1,.,3.0,.,-0.3,.,.,
SMILES,PAD4 inh,PRMT1 FP inh,GSTO1 counter,TDP2 inh,Apaf1 inhib,GSTO1 inh conf,others
O=C1NN(c2cccc(Br)c2)C(=O)/C1=C/c1cccs1,-3.0,4.0,-0.1,-3.2,11.2,.,
C/C(=N\NS(=O)(=O)c1ccc(Cl)c([N+](=O)[O-])c1)c1cc2ccccc2o1,4.3,3.8,40.4*,-7.2,2.4,14.2,
CCCCCCCCN1C(=O)[C@@H](CC(=O)NCc2ccccc2)C[C@@]2(C(=O)OC)C1=C[C@H](C(C)C)O[C@@H]2C1CC1,.,-1.9,.,-5.3,.,.,
CC(C)N(CCNCC(O)COc1ccc(C(C)(C)c2ccccc2)cc1)C(C)C (stereo unspecified),-2.8,-2.6,2.4,3.6,17.9,.,
O=C1Nc2ccccc2/C1=C/c1ccc([N+](=O)[O-])cc1,2.6,4.5,6.3,6.3,6.7,.,
Cn1c2ccccc2c(=O)n2c(=O)c3ccccc3cc12,68.7*,.,78.1*,.,98.3*,12.5,
CCOC(=O)c1ccc(N2C(=O)CC(Nc3ccc(CCO)cc3)C2=O)cc1 (stereo unspecified),-4.2,0.2,5.1,-8.0,-12.3,.,
Cc1ccc(O)c(O)c1,6.4,.,54.6*,.,-4.0,2.7,
COc1cc(CN2CCN(Cc3ccco3)CC2)cc(OC)c1,-4.1,0.4,4.4,22.6,-3.6,.,
CN=C1S/C(=C\c2cccc(Cl)c2Cl)C(=O)N1C,-1.5,6.8,2.6,1.2,7.7,.,
Oc1ccc(C(=S)N2CCCC2)cc1,-0.2,2.3,2.0,12.6,-1.9,.,
CC1=NN(c2cccc(C(=O)O)c2)C(=O)/C1=C\C=C\c1ccco1,6.2,26.7*,55.0*,22.5,6.3,28.3,
Oc1ccc(/C=N/N(c2ccccc2)c2ccccc2)c(O)c1O,-7.0,12.4,50.8*,0.7,31.9,5.1,
COC(=O)[C@]12C[C@H](CC(=O)N3CCCC3)C(=O)N(Cc3ccc(Cl)cc3Cl)C1=C[C@H](C1CCCC1)O[C@@H]2C,.,5.7,.,3.5,.,.,
COc1ccccc1N(CC1CO1)S(=O)(=O)c1ccccc1 (stereo unspecified),-0.7,-7.6,85.3*,-10.1,7.7,78.1*,GSTO1 recomb ABPP=13.0
O=C(O)c1cc2c(cn1)[nH]c1ccccc12,-2.8,-1.8,55.9*,14.2,-0.6,17.1,
CCCCCCCCN1C(=O)[C@@H](CC(=O)N2CCCCC2)C[C@@]2(C(=O)OC)C1=C[C@H](COCc1ccccc1)O[C@@H]2C,.,-2.0,.,-4.0,.,.,
C/C(=N\NS(=O)(=O)c1ccc(C)c([N+](=O)[O-])c1)c1cc2ccccc2o1,3.2,2.7,2.3,5.8,14.1,.,
CC(CCc1ccccc1)NC(=O)CN1CCN(c2ccc(O)cc2)CC1 (stereo unspecified),-3.0,22.5*,38.1*,-18.8,5.6,7.5,
O=[N+]([O-])c1cc([N+](=O)[O-])c2c(=Nc3ccccc3)n(-c3ccccc3)n(O)c2c1,1.1,6.8,45.6*,-10.0,25.1,62.6*,
O=C(CCc1nc(-c2ccccc2F)no1)NCCc1c[nH]c2ccccc12,.,0.8,.,1.8,.,.,
COc1ccc(CCNC(=O)c2ccc3nc(-c4ccco4)c(-c4ccco4)nc3c2)cc1OC,-13.2,.,38.9*,.,55.5*,14.2,
Cc1cc(C)c(S(=O)(=O)Nc2cc(SCC(=O)O)c(O)c3ccccc23)cc1C,49.3*,.,89.6*,.,.,5.0,
O=C(OCn1ncc(Cl)c(Cl)c1=O)c1ccc(F)cc1,14.6,.,44.3*,.,17.9,28.8,
COc1ccc(NC(=O)c2onc(C)c2Cl)cc1OC,1.7,1.6,39.3*,3.2,2.7,7.5,
CCCCOc1cccc(C(=O)NCCc2ccccc2-c2ccccc2CCC(=O)NCc2ccccc2)c1,.,-1.2,.,6.4,.,.,
